The values below come from ChEMBL document CHEMBL3085763, “The sulfamide moiety affords higher inhibitory activity and oral bioavailability to a series of coumarin dual selective RAF/MEK inhibitors” (Bioorg Med Chem Lett, 2013).

The nature of data set [1]: AUC (0 to t) in […] mouse at 200 mg/kg, po after 24 hrs by LC/MS/MS analysis. In kind it is ADME, organism-based. Further details: time < 24 hr, dose 200 mg/kg, route oral. Particulars: plasma.
A short description of data set [2]: Oral bioavailability in cynomolgus monkey at 5 mg/kg. The class given is ADME, organism-based, Macaca fascicularis. The following applies: in vivo. An outline of the steps:
(§1)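 Single intravenous and oral doses given as the sodium salt in 5% DMSO/5% Cremophor EL/15% PEG400/15% HPCD/60% water. The iv/po doses were 10/20 mg/kg in mouse, 5.0/10 mg/kg in rat and 2.5/5.0 mg/kg in monkey. Oral AUCinf, iv t1/2 and clearance were also reported.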

Data set [3] can be described thus: Oral bioavailability in Crlj:CD rat at 10 mg/kg. In kind it is ADME, organism-based. The following applies: in vivo. An outline of the steps: as §1
Data set [4] is described as follows: Oral bioavailability in BALB-nu/nu mouse at 20 mg/kg. Particulars: in vivo. The class given is ADME, organism-based. The method, boiled down: as §1
Data set [5] can be described thus: AUC (infinity) in cynomolgus monkey at 5 mg/kg, po. The class given is ADME, organism-based, Macaca fascicularis. Further details: time infinity, dose 5 mg/kg, route oral. The following applies: plasma. The method, boiled down: (§2)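 The sodium salt was dosed iv and po: mouse 10/20 mg/kg, rat 5.0/10 mg/kg, monkey 2.5/5.0 mg/kg. Vehicle was 5% DMSO/5% Cremophor EL/15% PEG400/15% HPCD/60% water. AUCinf was taken after po dosing; t1/2 was taken after iv dosing.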

Data set [6] in a line: AUC (infinity) in Crlj:CD rat at 10 mg/kg, po. The class given is ADME, organism-based. More on the design: time infinity, dose 10 mg/kg, route oral. The following applies: plasma. An outline of the steps: as §2
The nature of data set [7]: AUC (infinity) in BALB-nu/nu mouse at 20 mg/kg, po. The class given is ADME, organism-based. Further details: time infinity, dose 20 mg/kg, route oral. The following applies: plasma. An outline of the steps: as §2
Data set [8] can be described thus: Oral bioavailability in […] mouse at 100 mg/kg after 24 hrs by LC/MS/MS analysis. The class given is ADME, organism-based. Particulars: in vivo. An outline of the steps:
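Mouse 24-h exposure study with oral dosing at 100 mg/kg of the free form (not sodium salt). Formulated as a solution of 5% DMSO, 5% Cremophor EL, 15% PEG400, 15% HPCD and 60% water.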

Data set [9] is described as follows: AUC (0 to t) in […] mouse at 100 mg/kg, po after 24 hrs by LC/MS/MS analysis. In kind it is ADME, organism-based. Particulars: plasma. More on the design: time < 24 hr, dose 100 mg/kg, route oral.
The test system of the next data set is Mus musculus. The data set is described as follows: AUC (0 to t) in […] mouse assessed as dimethylcarbamic acid 6-chloro-4-methyl-2-oxo-3-[3-(sulfamoylamino)benzyl]-2H-chromen-7-yl ester level at 200 mg/kg, po after 24 hrs by LC/MS/MS analysis. The class given is ADME, organism-based, Plasma. Further details: time < 24 hr, dose 200 mg/kg, route oral. Particulars: in vivo.

Data set [10] is described as follows: AUC (0 to t) in […] mouse at 50 mg/kg, po after 24 hrs by LC/MS/MS analysis. More on the design: time < 24 hr, dose 50 mg/kg, route oral. The class given is ADME, organism-based. The following applies: plasma.

On to `Cc1c(Cc2cccc(N)c2)c(=O)oc2cc(OC(=O)N(C)C)c(Cl)cc12`, for which, in [1], the AUC(0-t) at 24 h amounted to 29 µM·h. For the compound `Cc1c(Cc2cccc(NS(N)(=O)=O)c2F)c(=O)oc2cc(OC(=O)N(C)C)c(F)cc12`, the results for the bioavailability in [2], in data set [3] and in data set [4] were 30%, 62% and 51%, respectively. The area under the curve AUC(0-inf) in [5] amounted to 2.2 µM·h; in data set [6], 6 µM·h; in data set [7] it was 26 µM·h. `Cc1c(Cc2cccc(NS(N)(=O)=O)c2)c(=O)oc2cc(OC(=O)N(C)C)c(Cl)cc12`: in data set [1], the area under the curve AUC(0-t) at 24 h amounted to 70 µM·h. For `CNS(=O)(=O)Nc1cccc(Cc2c(C)c3cc(Cl)c(OC(=O)N(C)C)cc3oc2=O)c1`, the bioavailability is under 5% in data set [2] and 10% in [8]. Moreover, in data set [9], the exposure AUC(0-t) at 24 h is 17 µM·h.

With `Cc1c(Cc2cccc(NS(=O)(=O)NCCO)c2)c(=O)oc2cc(OC(=O)N(C)C)c(Cl)cc12`, the AUC(0-t) at 24 h in data set [1] was found to be 14 µM·h. For the compound `COCCNS(=O)(=O)Nc1cccc(Cc2c(C)c3cc(Cl)c(OC(=O)N(C)C)cc3oc2=O)c1`, in the data set on Mus musculus, the AUCt is 14 µM·h. The compound further came in with an AUC(0-t) at 24 h in data set [1] of 9 µM·h. For `Cc1c(Cc2cccc(NS(=O)(=O)NCCC#N)c2)c(=O)oc2cc(OC(=O)N(C)C)c(Cl)cc12`, the AUC(0-t) at 24 h in data set [1] turned out to be 25 µM·h. The compound `CNS(=O)(=O)[N-]c1cccc(Cc2c(C)c3cc(Cl)c(OC(=O)N(C)C)cc3oc2=O)c1.[Na+]` came in with a bioavailability in [8] of 31%. The compound also showed an exposure AUC(0-t) at 24 h in data set [9] of 51 µM·h. As to `Cc1c(Cc2cccc(NS(C)(=O)=O)c2)c(=O)oc2cc(OC(=O)N(C)C)c(Cl)cc12`, the exposure AUC(0-t) at 24 h in data set [9] was found to be 41 µM·h. Same read-out and setting: the same measure for `Cc1c(Cc2cccc(NS(=O)(=O)NCC(F)(F)F)c2)c(=O)oc2cc(OC(=O)N(C)C)c(Cl)cc12`: 26 µM·h; for `CCS(=O)(=O)Nc1cccc(Cc2c(C)c3cc(Cl)c(OC(=O)N(C)C)cc3oc2=O)c1`: 30 µM·h. In the case of `Cc1c(Cc2cccc(NS(=O)(=O)N(C)C)c2)c(=O)oc2cc(OC(=O)N(C)C)c(Cl)cc12`, in data set [10], the area under the curve AUC(0-t) at 24 h worked out at 3 µM·h. In data set [9], `CONS(=O)(=O)Nc1cccc(Cc2c(C)c3cc(Cl)c(OC(=O)N(C)C)cc3oc2=O)c1` gave an AUC(0-t) at 24 h of 62 µM·h.
